Experimental findings from ChEMBL document CHEMBL1121835, “Synthesis and anxiolytic activity of 6-(substituted-phenyl)-1,2,4-triazolo[4,3-b]pyridazines” (J Med Chem, 1981) are described below.

Activity calls are given as the source filed them. The calls are words filed in the database; no cut-off is given here.

Assay [1] concerns Rattus norvegicus. Briefly: Compound was evaluated for anxiolytic activity for protection against pentylenetetrazole-induced convulsions; No activity at 50 mg/kg. Set-up: dose 50 mg/kg. It counts as functional, organism-based. An outline of the steps: (§1)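 Rats in groups of 10, food-deprived 24 h, given 4–6 graded doses of compound orally (or ip where noted). PTZ at 23 mg/kg was injected iv into the caudal vein 60 min later. Protection meant no clonic seizure lasting at least 5 s. The number protected was counted and the ED50 estimated.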

The species named for assay [2] is Rattus norvegicus. Briefly: Effect on […] seizures at 1 hr in rat. It counts as functional. In short, it runs like this:
(§2)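 Rats, oral dosing at three dose levels with six rats per dose; PTZ challenge (23 mg/kg iv, caudal vein) at the stated interval after dosing. Animals scored as protected if free of at least 5 s of uninterrupted clonic seizures. The median effective dose (mg/kg) is reported with its 95% confidence interval.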

Assay [3] is filed under the species Rattus norvegicus. As to the kind of experiment: Effect on […] seizures at 0.5 hr in rat. It counts as functional. In short, it runs like this:
as §2

The target in assay [4] is GABA-A receptor; anion channel. Briefly: In vitro for inhibition of [3H]diazepam towards Benzodiazepine receptor from rat. It counts as protein-complex assay. In short, it runs like this:
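Rat frontal cortex homogenized in ice-cold 0.32 M sucrose; crude P2 synaptosomal fraction resuspended in 50 mM Tris-HCl pH 7.4. IC50 read graphically from % inhibition vs log concentration plots.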

The species entered for assay [5] is Rattus norvegicus. As to the kind of experiment: Effect on […] seizures at 4 hr in rat. It counts as functional. In short, it runs like this: as §2
The target of assay [6] is T1, GABA-A receptor; anion channel (Rattus norvegicus) (UniProt O09028+P15431+P18506+P18508+P19969+P20236+P23574+P23576+P28471+P28473+P30191+P62813+P63079+P63138+Q91ZM7+Q9ES14). Briefly: In vitro inhibition of [3H]diazepam binding towards Benzodiazepine receptor at 1 uM. It counts as protein-complex assay.
For assay [7], the species on record is Rattus norvegicus. Briefly: Effect on […] seizures at 3 hr in rat. It counts as functional. An outline of the steps:
as §2

The species entered for assay [8] is Rattus norvegicus. As to the kind of experiment: Anxiolytic activity for protection against pentylenetetrazole-induced convulsions in experiment 2. It counts as functional. In short, it runs like this:
as §1

The species named for assay [9] is Rattus norvegicus. Briefly: Effect on […] seizures at 2 hr in rat. The format is functional. In short, it runs like this: as §2
The species entered for assay [10] is Rattus norvegicus. Briefly: Effect on […] seizures at 6 hr in rat. The format is functional. An outline of the steps:
as §2

For assay [11], the species on record is Rattus norvegicus. Briefly: Effect on […] seizures at 7 hr in rat. It counts as functional. An outline of the steps:
as §2

For assay [12], the species on record is Rattus norvegicus. Briefly: Effect on […] seizures at 5 hr in rat. The format is functional. An outline of the steps: as §2
The species named for assay [13] is Rattus norvegicus. As to the kind of experiment: Anxiolytic activity for protection against pentylenetetrazole-induced convulsions in experiment 1. The format is functional. To be noted: Rattus norvegicus; read-out: ED50. An outline of the steps: as §1
Assay [14] concerns Rattus norvegicus. Briefly: Compound was evaluated for anxiolytic activity for protection against pentylenetetrazole-induced convulsions administered orally; No activity at 50 mg/Kg. It counts as functional, organism-based. In short, it runs like this: as §1
In assay [15] the test system is Rattus norvegicus. As to the kind of experiment: Hypotensive activity evaluated as mean arterial blood pressure (MABP) in saline-loaded spontaneously hypertensive rats dosed (per oral) at 50 mg/kg. It counts as functional. In short, it runs like this:
(§3)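 Male Okamoto SH rats, about 300 g, gavaged with compound suspended in 2% boiled starch, with 0.9% NaCl loading at 25 mL/kg, at 0 h. An identical dose without saline followed at 24 h. Mean arterial pressure was taken by iliac artery puncture under local lidocaine at 28 h. Values are from one to three rats.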

For assay [16], the system named is Rattus norvegicus. As to the kind of experiment: Compound was evaluated for anxiolytic activity for protection against pentylenetetrazole-induced convulsions administered intraperitoneally. The format is functional. To be noted: ip. In short, it runs like this:
as §1

Assay [17] relates to Rattus norvegicus. Briefly: Hypotensive activity evaluated as mean arterial blood pressure (MABP) in saline-loaded spontaneously hypertensive rats dosed (per oral) at 100 mg/kg; Toxic at 100 mg/Kg. The format is functional, organism-based. An outline of the steps: as §3
Assay [18] deals with Rattus norvegicus. Briefly: Hypotensive activity evaluated as mean arterial blood pressure (MABP) in saline-loaded spontaneously hypertensive rats dosed (per oral) at 25 mg/kg. The format is functional. An outline of the steps: as §3
Assay [19] has as its system Rattus norvegicus. As to the kind of experiment: Hypotensive activity in saline-loaded spontaneously hypertensive rats following 100 mg/kg p.o. administration. More on the design: unit not given beside the values. To be noted: route oral. The format is functional. An outline of the steps: as §3
The species entered for assay [20] is Rattus norvegicus. Briefly: Compound was evaluated for anxiolytic activity for protection against pentylenetetrazole-induced convulsions in experiment 2. It counts as functional. In short, it runs like this:
as §1

Assay [21] addresses T1, GABA-A receptor; anion channel (Rattus norvegicus). Briefly: In vitro percent inhibition of [3H]diazepam binding to rat GABA-A benzodiazepine receptor at 1 uM. It counts as protein-complex assay.

In general, ED50 refers to the dose at which the effect has come halfway, by size or by number of responders. The IC50 is the concentration that gives 50% inhibition. Broadly, the inhibition is the share of the control response that was lost under treatment.

Consider `CCc1nnc2ccc(-c3ccccc3)nn12`, for which the ED50 result in the assay with Rattus norvegicus [1] is “inactive”.

For the compound `Cc1nnc2ccc(-c3cccc(C(F)(F)F)c3)nn12` [CI-218872], the ED50 in the assay filed under Rattus norvegicus [2] turned out to be 0.6 mg/kg; in the assay filed under Rattus norvegicus [3] it was 0.5 mg/kg; in the assay filed under Rattus norvegicus [5], 1.8 mg/kg; in the assay filed under Rattus norvegicus [7], 1 mg/kg; in the assay filed under Rattus norvegicus [8] it was 1.1 mg/kg; in the assay filed under Rattus norvegicus [9], 0.7 mg/kg. Moreover, the ED50 was found to be 2 mg/kg in the assay filed under Rattus norvegicus [10], 2.5 mg/kg in the assay listed under Rattus norvegicus [11], 1.7 mg/kg in the assay filed under Rattus norvegicus [12] and 1.7 mg/kg in the assay filed under Rattus norvegicus [13]. Further, in assay [4], the midpoint of inhibition, the IC50, lay at 116 nM. In assay [6], the inhibition was determined as 77%.

Take `Cc1nnc2ccc(-c3ccc(C(F)(F)F)cc3)nn12`: in the assay on Rattus norvegicus [14], the ED50 result is “inactive”. The MABP in the assay with Rattus norvegicus [15] was 123; with Rattus norvegicus [17], “Toxic”; with Rattus norvegicus [18], 157. Further, in the assay on Rattus norvegicus [16], the ED50 worked out at 15 mg/kg. This compound gave an inhibition in [6] of 17%.

As to `FC(F)(F)c1cccc(-c2ccc3nncn3n2)c1`, the MABP was 90 in the assay on Rattus norvegicus [19] and 117 in the assay on Rattus norvegicus [18]. Further, the IC50 in assay [4] worked out at 905 nM. Moreover, in assay [6], the inhibition was 55%. The ED50 in the assay listed under Rattus norvegicus [20] was determined as 2.5 mg/kg; in the assay listed under Rattus norvegicus [13], 4.5 mg/kg.

`COc1cccc(-c2ccc3nncn3n2)c1` showed an ED50 in the assay on Rattus norvegicus [16] of 50 mg/kg. In addition, the inhibition in [6] came out at 34%; in assay [21] it was 29%.
